# According to PMC7590959 (Journal of medicinal chemistry, 2020):
# Key:
# Gram-negative isolates = test: Abbreviated MIC panel of Gram-negative isolates; assay type: cell-based
# In short: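 Broth microdilution MIC using iron-depleted cation-adjusted Mueller–Hinton broth, except where noted otherwise. The inoculum was lowered to 6 × 10^4 CFU/mL.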
# [1] = system: K. pneumoniae (100 clinical isolates); conditions: comparator MICs from the original studies; cited from earlier work
# [2] = system: P. aeruginosa (197 clinical isolates); conditions: comparator MICs from the original studies; cited from earlier work
# [3] = IV bags, in 24 h after reconstitution; known, ref not given; cited from earlier work
# Caco-2 = Caco-2 permeability; assay type: in vitro ADME
# OXA-23 = OXA-23 (Acinetobacter baumannii, UniProt Q9L4P2); test: β-Lactamase hydrolysis, OXA-23; assay type: biochemical; conditions: OXA-23, 200 nM enzyme, 100 μM 1
# hERG = hERG (Homo sapiens, UniProt Q12809); test: hERG binding; conditions: 30 μM
# PDC-3 = PDC-3 (Pseudomonas aeruginosa, UniProt P24735, T105A); test: β-Lactamase hydrolysis, PDC-3; assay type: biochemical, P. aeruginosa
# [4] = Plasma PK after IV administration in mice; assay type: in vivo; conditions: CD-1, mouse, 50 mg/kg
# In short: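 CD-1 mice in groups of 24 received 50 mg/kg IV with parallel sampling. Blood was taken by cardiac puncture under isoflurane into lithium heparin or K2EDTA tubes and kept on ice. Tubes were spun at 2500 × g for 15 min at 4 °C within 1 h, and plasma was stored at −70 °C. Samples were acetonitrile-precipitated and run by HPLC-MS/MS against a spiked-plasma calibration curve with internal standard. Parameters were derived by noncompartmental analysis.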
# eight CYP enzymes = test: CYP inhibition; assay type: in vitro ADME; conditions: 30 μM
# KPC-2 = KPC-2 (Klebsiella pneumoniae, UniProt Q9F663); test: β-Lactamase hydrolysis, KPC-2; assay type: biochemical; conditions: KPC-2, 200 nM enzyme, 100 μM 1
# OXA-24 = OXA-24 (Acinetobacter baumannii, UniProt Q8RLA6); test: β-Lactamase hydrolysis, OXA-24; assay type: biochemical; conditions: OXA-24, 200 nM enzyme, 100 μM 1
# [5] = system: primary human hepatocytes; test: Toxicity against primary human hepatocytes; assay type: cell-based; conditions: maximum concentration 100 μM, 72 h incubation
# PER-2 = test: β-Lactamase hydrolysis, PER-2; assay type: biochemical; conditions: PER-2, 200 nM enzyme, 100 μM 1
# [6] = system: seven other tested ion channels; test: Other ion channels; assay type: binding; conditions: 30 μM
# Chain of hERG (Q12809 whole entry): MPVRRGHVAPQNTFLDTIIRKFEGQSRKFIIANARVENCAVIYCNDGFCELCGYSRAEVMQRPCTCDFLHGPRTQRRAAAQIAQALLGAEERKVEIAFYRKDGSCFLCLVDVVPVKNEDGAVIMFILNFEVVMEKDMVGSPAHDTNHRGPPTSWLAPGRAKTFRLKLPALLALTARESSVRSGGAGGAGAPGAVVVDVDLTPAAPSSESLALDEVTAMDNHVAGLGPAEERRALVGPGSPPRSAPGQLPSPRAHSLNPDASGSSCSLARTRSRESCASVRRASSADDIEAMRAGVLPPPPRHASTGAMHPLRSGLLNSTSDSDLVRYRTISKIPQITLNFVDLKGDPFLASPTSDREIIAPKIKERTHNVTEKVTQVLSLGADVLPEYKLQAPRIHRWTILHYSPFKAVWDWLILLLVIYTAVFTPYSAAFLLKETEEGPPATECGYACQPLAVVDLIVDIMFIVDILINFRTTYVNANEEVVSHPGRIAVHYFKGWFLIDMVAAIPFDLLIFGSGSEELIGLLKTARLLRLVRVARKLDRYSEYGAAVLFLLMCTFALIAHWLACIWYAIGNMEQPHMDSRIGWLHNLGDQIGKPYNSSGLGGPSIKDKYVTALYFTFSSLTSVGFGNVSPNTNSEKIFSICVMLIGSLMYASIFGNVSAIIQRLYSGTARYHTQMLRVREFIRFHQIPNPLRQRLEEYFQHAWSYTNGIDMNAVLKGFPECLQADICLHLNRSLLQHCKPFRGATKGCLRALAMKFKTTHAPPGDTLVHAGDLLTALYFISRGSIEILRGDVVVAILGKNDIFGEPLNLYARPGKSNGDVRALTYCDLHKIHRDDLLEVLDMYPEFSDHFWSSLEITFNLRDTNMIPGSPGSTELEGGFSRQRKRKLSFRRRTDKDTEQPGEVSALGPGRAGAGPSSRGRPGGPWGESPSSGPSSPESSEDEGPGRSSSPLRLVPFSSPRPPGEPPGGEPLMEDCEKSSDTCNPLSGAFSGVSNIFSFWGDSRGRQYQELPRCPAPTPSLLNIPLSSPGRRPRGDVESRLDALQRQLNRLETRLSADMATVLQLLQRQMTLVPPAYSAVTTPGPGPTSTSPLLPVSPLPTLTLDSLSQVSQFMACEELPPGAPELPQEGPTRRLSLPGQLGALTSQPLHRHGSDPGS
structure (smiles),measurement,setting,value
"CC(C)(O/N=C(\C(=O)N[C@H]1CN2CC(C(=O)NCCc3ccccc3)=C(C(=O)O)N2C1=O)c1csc(N)n1)C(=O)O [Compound 2, (S,Z)-6-(2-(2-Aminothiazol-4-yl)-2-(((2-carboxypropan-2-yl)oxy)imino)acetamido)-5-oxo-2-(phenethylcarbamoyl)-6,7-dihydro-1H,5H-pyrazolo[1,2-a]pyrazole-3-carboxylic Acid]",MIC,Gram-negative isolates,> 64 µg/mL
"C[C@@H](O)[C@H]1C(=O)N2C(C(=O)O)=C(S[C@@H]3CN[C@H](C(=O)N(C)C)C3)[C@H](C)[C@H]12 [meropenem (6), meropenem]",MIC90,[1],>64 µg/mL
same,MIC90,[2],>8 µg/mL
same,degradation after reconstitution,[3],> 30%
"CC(C)(O/N=C(\C(=O)N[C@H]1CN2CC(C(=O)NCCN3C(=O)c4cc(O)c(O)cc4C3=O)=C(C(=O)O)N2C1=O)c1csc(N)n1)C(=O)O [Compound 1, (S,Z)-6-(2-(2-Aminothiazol-4-yl)-2-(((2-carboxypropan-2-yl)oxy)imino)acetamido)-2-((2-(5,6-dihydroxy-1,3-dioxoisoindolin-2-yl)ethyl)carbamoyl)-5-oxo-6,7-dihydro-1H,5H-pyrazolo[1,2-a]pyrazole-3-carboxylic Acid]",Caco-2 permeability,Caco-2,poor
same,hydrolysis by β-lactamase,OXA-23,hydrolysis was not detected
same,hERG binding,hERG,does not bind
same,hydrolysis by β-lactamase,PDC-3,hydrolysis was not detected
same,clearance at 2 h,[4],14 mL/min/kg
same,concentration at 2 h,[4],> 1000 ng/mL
same,CYP inhibition,eight CYP enzymes,does not inhibit
same,hydrolysis by β-lactamase,KPC-2,hydrolysis was not detected
same,hydrolysis by β-lactamase,OXA-24,hydrolysis was not detected
same,toxicity,[5],not found
same,hydrolysis by β-lactamase,PER-2,hydrolysis was not detected
same,ion channel binding,[6],does not bind
"CC(C)(O/N=C(\C(=O)N[C@@H]1C(=O)N2C(C(=O)[O-])=C(C[n+]3ccccc3)CS[C@H]12)c1csc(N)n1)C(=O)O [ceftazidime (4), ceftazidime]",MIC50,[1],>64 µg/mL
same,MIC90,[1],>64 µg/mL
same,MIC90,[2],>16 µg/mL
